For assay [1], the system named is MOLM-14. The experiment in a line: Induction of apoptosis in human MOLM14 cells assessed as late apoptotic cells at 5 uM after 72 hrs by Annexin V-FITC/propidium iodide staining-based flow cytometric analysis (reference value: 2%). Type of assay: functional. The method in brief: (§1)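 100,000 cells per well treated with 2.5, 5.0 or 10 μM for 72 h. Washed in ice-cold Ca/Mg-free PBS, resuspended in 100 μl binding buffer, stained with 5 μl PI plus 3 μl annexin V-FITC for 15 min in the dark, then read immediately by flow cytometry. Quadrants scored as live, early apoptotic, late apoptotic and necrotic.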
A general note: In flow cytometry, cells or beads pass a laser one at a time.

Assay [2] relates to MOLM-14. In words: Induction of apoptosis in human MOLM14 cells assessed as necrotic cells at 5 uM after 72 hrs by Annexin V-FITC/propidium iodide staining-based flow cytometric analysis (reference value: 1%). Type of assay: functional. The method in brief:
as §1

The test system of assay [3] is MOLM-14. The experiment in a line: Induction of apoptosis in human MOLM14 cells assessed as necrotic cells at 10 uM after 72 hrs by Annexin V-FITC/propidium iodide staining-based flow cytometric analysis (reference value: 1%). It counts as functional. The method in brief:
as §1

Assay [4] concerns MV4-11. In words: Induction of apoptosis in human MV4-11 cells assessed as late apoptotic cells at 2.5 uM after 72 hrs by Annexin V-FITC/propidium iodide staining-based flow cytometric analysis (reference value: 2%). It counts as functional. The method in brief: as §1
The subject of assay [5] is MV4-11. The experiment in a line: Induction of apoptosis in human MV4-11 cells assessed as early apoptotic cells at 5 uM after 72 hrs by Annexin V-FITC/propidium iodide staining-based flow cytometric analysis (reference value: 7%). Type of assay: functional. The method in brief: as §1
Assay [6] relates to MV4-11. The experiment in a line: Induction of apoptosis in human MV4-11 cells assessed as late apoptotic cells at 5 uM after 72 hrs by Annexin V-FITC/propidium iodide staining-based flow cytometric analysis (reference value: 2%). It counts as functional. The method in brief:
as §1

Assay [7] concerns MV4-11. The experiment in a line: Induction of apoptosis in human MV4-11 cells assessed as early apoptotic cells at 10 uM after 72 hrs by Annexin V-FITC/propidium iodide staining-based flow cytometric analysis (reference value: 7%). It counts as functional. The method in brief:
as §1

Assay [8] deals with MV4-11. In words: Induction of apoptosis in human MV4-11 cells assessed as necrotic cells at 10 uM after 72 hrs by Annexin V-FITC/propidium iodide staining-based flow cytometric analysis relative to control. It counts as functional. The essentials:
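MV4-11 cells (RPMI, 10 % FBS, 37 °C, 5 % CO2), 100,000 per well, exposed to PTB at 2.5, 5.0 or 10 μM for 72 h. Washed in ice-cold Ca/Mg-free PBS, stained with annexin V-FITC and PI in 1X binding buffer for 15 min in the dark, then read at once by flow cytometry. Necrotic cells are the annexin-negative/PI-positive quadrant.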

Assay [9] has as its system MV4-11. In words: Induction of apoptosis in human MV4-11 cells after 72 hrs by Annexin V-FITC/propidium iodide staining-based flow cytometric analysis. Type of assay: functional, cell-based. The method in brief: as §1
The test system of assay [10] is MOLM-14. The experiment in a line: Upregulation of p21 protein expression in human MOLM14 cells by Western blot analysis. It counts as functional, cell-based. (In western blotting, separated proteins are transferred to a membrane and probed.)
Assay [11] deals with MOLM-14. The experiment in a line: Cytotoxicity against human MOLM14 cells assessed as cell viability after 24 to 96 hrs by MTT assay. Type of assay: functional, cell-based. The method in brief: (§2)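 AML cells kept in RPMI with 10 % FBS and 1 % penicillin-streptomycin at 37 °C, 5 % CO₂, mycoplasma-screened. Seeded at 8,000 cells/well across a range of concentrations and read at several times up to 96 h. MTT added to 0.5 mg/ml final for 3 h at 37 °C, formazan dissolved in SDS-HCl, absorbance read at 570 nm. IC50 taken from the dose-response curves.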

The test system of assay [12] is MV4-11. The experiment in a line: Cytotoxicity against human MV4-11 cells assessed as cell viability after 24 to 96 hrs by MTT assay. It counts as functional, cell-based. The method in brief:
as §2
A general note: Tetrazolium dyes change colour on reduction, which living cells bring about.

Assay [13] has as its system MV4-11. The experiment in a line: Cytotoxicity against human MV4-11 cells assessed as cell viability at 0.25 to 5 uM by MTT assay. It counts as functional, cell-based. The method in brief:
as §2

The test system of assay [14] is MOLM-14. In words: Cell cycle arrest in human MOLM14 cells assessed as decrease in cells level at G1 phase after 72 hrs by propidium iodide staining-based flow cytometric analysis. Type of assay: functional. The essentials:
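Cells in RPMI with 10 % FBS at 37 °C, 5 % CO₂; treated up to 72 h, washed in cold PBS, fixed in -20 °C-precooled 70 % ethanol at 4 °C. Stained with 50 µg/ml PI, 1 % Triton X-100 and 20 µg/ml RNase A in PBS, 30 min, 37 °C, dark. Cell-cycle phases read by flow cytometry; three independent experiments, mean ± SD.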

In assay [15] the test system is MOLM-13 (Homo sapiens). In words: Cytotoxicity against human MOLM13 cells assessed as cell viability at 0.25 to 5 uM by MTT assay.
In assay [16] the test system is MOLM-13 (Homo sapiens). In words: Cytotoxicity against human MOLM13 cells assessed as cell viability measured at 96 hrs by MTT assay. The settings on record: MOLM-13, 96 h.
For assay [17], the system named is MOLM-13 (Homo sapiens). In words: Induction of apoptosis in human MOLM13 cells after 72 hrs by Annexin V-FITC/propidium iodide staining-based flow cytometric analysis.
Assay [18] concerns MOLM-13 (Homo sapiens). The experiment in a line: Induction of apoptosis in human MOLM13 cells assessed as upregulation of cleaved caspase-9 expression after 24 hrs by Western blot analysis.
Assay [19] has as its system MOLM-13 (Homo sapiens). In words: Cell cycle arrest in human MOLM13 cells assessed as accumulation at G2/M phase after 72 hrs by propidium iodide staining-based flow cytometric analysis.
Assay [20] deals with MOLM-13 (Homo sapiens). The experiment in a line: Cell cycle arrest in human MOLM13 cells assessed as decrease in cells level at G1 phase after 72 hrs by propidium iodide staining-based flow cytometric analysis.
Assay [21] concerns MOLM-13 (Homo sapiens). The experiment in a line: Induction of apoptosis in human MOLM13 cells assessed as necrotic cells at 2.5 uM after 72 hrs by Annexin V-FITC/propidium iodide staining-based flow cytometric analysis (reference value: 3%).
The subject of assay [22] is MOLM-13 (Homo sapiens). In words: Induction of apoptosis in human MOLM13 cells assessed as early apoptotic cells at 10 uM after 72 hrs by Annexin V-FITC/propidium iodide staining-based flow cytometric analysis (reference value: 11%).

The record followed here is ChEMBL document CHEMBL3612059, “Synthesis of 1,2-benzisoxazole tethered 1,2,3-triazoles that exhibit anticancer activity in acute myeloid leukemia cell lines by inhibiting histone deacetylases, and inducing p21 and tubulin acetylation” (Bioorg Med Chem, 2015).

Active and inactive are the calls of the source. The calls are words filed in the database; no cut-off is given here.

On to `c1ccc(Oc2ccc(-c3cn(-c4noc5ccccc45)nn3)cc2)cc1`, for which the Activity in the assay with MOLM-14 [1] came out at 28%; in the assay on MOLM-14 [2], 7%; in the assay with MOLM-14 [3] it was 10%; in the assay on MV4-11 [4], 15%; in the assay with MV4-11 [5], 16%; in the assay on MV4-11 [6] it was 20%. Further, the Activity in the assay on MV4-11 [7] was 20%; in the assay on MV4-11 [8], 5%; in the assay with MV4-11 [9] it was “Dose-dependent effect”; in the assay on MOLM-14 [11] it was “Dose-dependent effect”; in the assay on MV4-11 [12], “Dose-dependent effect”; in the assay with MV4-11 [13], “Dose-dependent effect”. Moreover, the Activity entry with MOLM-13 (Homo sapiens) [15] was “Dose-dependent effect”; in the assay on MOLM-13 (Homo sapiens) [17], “Dose-dependent effect”; with MOLM-13 (Homo sapiens) [18] it was “Dose-dependent effect”; in the assay on MOLM-13 (Homo sapiens) [21], 14%; with MOLM-13 (Homo sapiens) [22] it was 28%. The result in the assay on MOLM-14 [10], with MOLM-14 [14], in the assay with MOLM-13 (Homo sapiens) [19] and in the assay with MOLM-13 (Homo sapiens) [20] was Active. In addition, in the assay with MOLM-13 (Homo sapiens) [16], the IC50 stood at 1000 nM.

As a reminder, the IC50 is the concentration that inhibits the measured activity by half.
